≈ marks a conversion by molar mass, not a printed value.
Columns and labels:
Human betaherpesvirus 5 = assay: Antiviral activity against HCMV Davis in HFF cells by plaque reduction assay; assay type: functional, organism-based; settings: Human betaherpesvirus 5, Davis
Outline: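 Plaque reduction in human foreskin fibroblasts infected with Davis strain; values are means of at least two experiments, SD given.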

[1] = target: T1, DNA polymerase catalytic subunit (Human cytomegalovirus (strain AD169) (HHV-5) (Human herpesvirus 5), UniProt P08546); assay: Inhibition of HCMV DNA polymerase by scintillation proximity assay; parameters: species or system Human betaherpesvirus 5
T1 sequence (P08546 whole entry): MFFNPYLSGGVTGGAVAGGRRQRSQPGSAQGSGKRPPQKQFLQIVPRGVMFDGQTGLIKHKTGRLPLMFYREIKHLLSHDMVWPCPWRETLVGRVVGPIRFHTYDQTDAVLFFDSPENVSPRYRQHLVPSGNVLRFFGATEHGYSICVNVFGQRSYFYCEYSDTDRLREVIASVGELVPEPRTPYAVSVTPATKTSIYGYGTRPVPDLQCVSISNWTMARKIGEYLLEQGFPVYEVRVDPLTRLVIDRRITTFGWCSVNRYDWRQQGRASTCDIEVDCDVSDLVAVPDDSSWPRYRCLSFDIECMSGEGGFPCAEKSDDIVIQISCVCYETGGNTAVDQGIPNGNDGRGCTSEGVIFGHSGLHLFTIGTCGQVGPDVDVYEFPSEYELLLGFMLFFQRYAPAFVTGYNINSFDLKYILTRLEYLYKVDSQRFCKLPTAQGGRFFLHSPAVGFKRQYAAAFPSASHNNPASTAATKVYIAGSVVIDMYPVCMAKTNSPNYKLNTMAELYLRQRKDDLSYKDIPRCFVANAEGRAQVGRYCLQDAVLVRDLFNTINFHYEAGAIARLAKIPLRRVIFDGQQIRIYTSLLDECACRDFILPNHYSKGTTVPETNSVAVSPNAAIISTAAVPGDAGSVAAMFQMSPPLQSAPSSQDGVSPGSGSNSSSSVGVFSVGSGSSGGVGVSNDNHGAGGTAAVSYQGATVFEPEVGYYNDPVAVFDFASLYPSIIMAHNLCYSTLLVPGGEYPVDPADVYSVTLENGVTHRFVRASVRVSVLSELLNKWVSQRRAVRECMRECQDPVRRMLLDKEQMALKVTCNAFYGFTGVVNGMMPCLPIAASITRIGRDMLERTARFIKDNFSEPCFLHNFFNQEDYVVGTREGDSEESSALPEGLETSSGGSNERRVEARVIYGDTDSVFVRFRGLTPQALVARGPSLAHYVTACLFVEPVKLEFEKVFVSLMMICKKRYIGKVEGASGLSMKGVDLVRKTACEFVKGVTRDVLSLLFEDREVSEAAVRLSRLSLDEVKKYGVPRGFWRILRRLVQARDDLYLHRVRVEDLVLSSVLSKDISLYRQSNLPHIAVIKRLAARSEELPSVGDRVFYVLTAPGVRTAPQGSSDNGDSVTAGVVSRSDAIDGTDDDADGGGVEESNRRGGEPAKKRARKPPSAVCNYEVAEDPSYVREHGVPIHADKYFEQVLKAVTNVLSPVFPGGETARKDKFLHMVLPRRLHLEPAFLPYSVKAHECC
Outline: (§1)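 Purified viral or human DNA polymerase; incorporation of 3H-labeled nucleotide into template-primer measured by scintillation proximity.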

[2] = Inhibition of VZV DNA polymerase by scintillation proximity assay; parameters: species or system Human alphaherpesvirus 3; outline: as §1
[3] = Inhibition of HSV1 DNA polymerase by scintillation proximity assay; parameters: species or system Human alphaherpesvirus 1; outline: as §1
[4] = Aqueous solubility of the compound; assay type: physicochemical
[5] = Inhibition of human DNA polymerase alpha by scintillation proximity assay; outline: as §1
Human alphaherpesvirus 1 = assay: Antiviral activity against HSV1 KOS in Vero cells by plaque reduction assay; assay type: functional, organism-based; settings: Human alphaherpesvirus 1, KOS
[6] = Oral bioavailability in rat at 15 mg/kg; assay type: ADME, organism-based; settings: in vivo
Human gammaherpesvirus 4 = assay: Antiviral activity against EBV in GG68 cells after 72 hrs; assay type: functional, organism-based; settings: human gammaherpesvirus 4, GG68, 72 h
Outline: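 GG68 cells induced into lytic replication with 40 ng/mL TPA plus 4 mM n-butyric acid; compound added at 0.5% final DMSO; 72 h at 37 °C, then cells lysed and DNA harvested.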

[7] = Inhibition of human DNA polymerase gamma by scintillation proximity assay; outline: as §1
Human alphaherpesvirus 3 = assay: Antiviral activity against VZV Webster in HFF cells by plaque reduction assay; assay type: functional, organism-based; settings: Human alphaherpesvirus 3, Webster
[8] = Inhibition of human DNA polymerase delta by scintillation proximity assay; outline: as §1
[9] = Inhibition of EBV DNA polymerase by T7 quick-coupled transcription-translation system; parameters: species or system human gammaherpesvirus 4
Outline: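 EBV polymerase plus BMRF-1 in 50 mM Tris pH 8, 70 mM NH4SO4, 10 mM MgCl2, dCTP/dTTP/dGTP, 0.5 µCi 32P-dATP, 100 µg/mL activated calf thymus DNA; compound added before enzyme, 1% final DMSO; 30 min at 37 °C; TCA precipitation onto glass filters, incorporated 32P counted by scintillation.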

[10] = Cytotoxicity against HFF cells after 3 days; assay type: cell-based; settings: human
Outline: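 Subconfluent replicating HFF monolayers exposed to compound for 3 days; viability scored by microscopic evaluation and quantitative neutral red dye uptake; CC50 from a single determination.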

[11] = Oral bioavailability in dog at 15 mg/kg; assay type: ADME, organism-based, Canis lupus familiaris; settings: in vivo

Structure (SMILES) | IC50 (Human betaherpesvirus 5) | IC50 [1] | other results
CN(Cc1cc2c(=O)c(C(=O)NCc3ccc(Cl)cc3)cn(C)c2s1)CC(O)c1ccccc1 (centres undefined) | 180 nM | 100 nM | 
CN(Cc1cc2c(=O)c(C(=O)NCc3ccc(Cl)cc3)cn(C)c2s1)C[C@@H](O)c1ccccc1 |  |  | IC50 [2]: 200 nM; IC50 [3]: 400 nM
CN(Cc1cc2c(=O)c(C(=O)NCc3ccc(Cl)cc3)cn(C)c2s1)C[C@H](O)c1ccccc1 |  | 2550 nM | IC50 [2]: 5000 nM; IC50 [3]: 10500 nM
CN(Cc1cc2c(=O)c(C(=O)NCc3ccc(F)cc3)cn(C)c2s1)CC(O)c1ccc(F)cc1 (centres undefined) | 200 nM | 220 nM | 
CN(Cc1cc2c(=O)c(C(=O)NCc3cccc(Cl)c3)cn(C)c2s1)CC(O)c1ccc(F)cc1 (centres undefined) | 250 nM | 203 nM | 
CN(Cc1cc2c(=O)c(C(=O)NCc3cccc(Cl)c3)cn(C)c2s1)CC(O)c1ccccn1 (centres undefined) | 90 nM | 86 nM | solubility [4]: 9 µM (≈ 4.47 µg/mL)
CN(Cc1cc2c(=O)c(C(=O)NCc3cccc(Cl)c3)cn(C)c2s1)CC(O)c1cccnc1 (centres undefined) | 60 nM | 160 nM | 
CN(Cc1cc2c(=O)c(C(=O)NCc3ccc(Cl)cc3)cn(C)c2s1)CC(O)c1nccs1 (centres undefined) | 200 nM | 235 nM | 
CN(Cc1cc2c(=O)c(C(=O)NCc3ccc(Cl)cc3)cn(C)c2s1)CC(O)c1cnccn1 (centres undefined) | 65 nM | 85 nM | solubility [4]: 72 µM (≈ 35.9 µg/mL)
CC(C)C(O)CN(C)Cc1cc2c(=O)c(C(=O)NCc3ccc(Cl)cc3)cn(C)c2s1 (centres undefined) | > 5000 nM | 17500 nM | 
CN(Cc1cc2c(=O)c(C(=O)NCc3cccc(Cl)c3)cn(C)c2s1)C[C@@H](O)c1ccccn1 | 100 nM | 61 nM | IC50 [5]: > 40000 nM; IC50 [2]: 21 nM; IC50 (Human alphaherpesvirus 1): 3000 nM; bioavailability [6]: 45%; IC50 (Human gammaherpesvirus 4): 200 nM; IC50 [7]: > 40000 nM; IC50 [3]: 76 nM; IC50 (Human alphaherpesvirus 3): 2 nM; IC50 [8]: > 40000 nM; IC50 [9]: 70 nM; CC50 at 72 h [10]: > 100000 nM; bioavailability [11]: 76%
CN(Cc1cc2c(=O)c(C(=O)NCc3ccc(Cl)cc3)cn(C)c2s1)C[C@@H](O)c1cnccn1 | 15 nM | 37 nM | IC50 [5]: > 40000 nM; IC50 [2]: 19 nM; IC50 (Human alphaherpesvirus 1): 1600 nM; bioavailability [6]: 21%; IC50 [7]: > 40000 nM; IC50 [3]: 76 nM; IC50 (Human alphaherpesvirus 3): 7 nM; IC50 [8]: > 40000 nM; CC50 at 72 h [10]: > 100000 nM; bioavailability [11]: 66%
Nc1nc2c(ncn2COCCO)c(=O)[nH]1 [ACYCLOVIR] |  |  | IC50 (Human gammaherpesvirus 4): 6900 nM; CC50 at 72 h [10]: > 100000 nM
O=C(O)P(=O)(O)O [FOSCARNET] |  |  | IC50 [7]: < 280 nM
Nc1nc(O)c2ncn(COC(CO)CO)c2n1 [GANCICLOVIR] |  |  | CC50 at 72 h [10]: > 100000 nM

Continued, in another order:

IC50 (Human betaherpesvirus 5) | IC50 [1] | Structure (SMILES) | other results
450 nM | 240 nM | CCN(Cc1cc2c(=O)c(C(=O)NCc3ccc(Cl)cc3)cn(C)c2s1)CC(O)c1ccccc1 (centres undefined) | 
1600 nM | 2040 nM | CC(C)N(Cc1cc2c(=O)c(C(=O)NCc3ccc(Cl)cc3)cn(C)c2s1)CC(O)c1ccccc1 (centres undefined) | 
85 nM | 200 nM | CN(Cc1cc2c(=O)c(C(=O)NCc3ccc(Cl)cc3)cn(C)c2s1)CC(O)c1ccncc1 (centres undefined) | 
30 nM | 77 nM | CN(Cc1cc2c(=O)c(C(=O)NCc3ccc(Cl)cc3)cn(C)c2s1)CC(O)c1ccco1 (centres undefined) | solubility [4]: 0.4 µM (≈ 0.194 µg/mL)
40 nM | 65 nM | CN(Cc1cc2c(=O)c(C(=O)NCc3ccc(Cl)cc3)cn(C)c2s1)CC(O)c1ccc2ccccc2n1 (centres undefined) | 
250 nM | 175 nM | CN(Cc1cc2c(=O)c(C(=O)NCc3ccc(Cl)cc3)cn(C)c2s1)CC(O)c1cccs1 (centres undefined) | 
100 nM | 66 nM | CN(Cc1cc2c(=O)c(C(=O)NCc3ccc(Cl)cc3)cn(C)c2s1)CC(O)c1cccc(C#N)c1 (centres undefined) | 
300 nM | 315 nM | CN(Cc1cc2c(=O)c(C(=O)NCc3ccc(Cl)cc3)cn(C)c2s1)CC(O)c1ccc(C#N)cc1 (centres undefined) | 
20 nM | 87 nM | COc1cccc(C(O)CN(C)Cc2cc3c(=O)c(C(=O)NCc4ccc(Cl)cc4)cn(C)c3s2)c1 (centres undefined) | 
100 nM | 100 nM | CN(Cc1cc2c(=O)c(C(=O)NCc3ccc(Cl)cc3)cn(C)c2s1)CC(O)c1ncccn1 (centres undefined) | 
 | 35 nM | C[C@H](O)CN(C)Cc1cc2c(=O)c(C(=O)NCc3ccc(Cl)cc3)cn(C)c2s1 | 
> 5000 nM | 8400 nM | Cn1cc(C(=O)NCc2ccc(Cl)cc2)c(=O)c2cc(CNCC(O)c3ccccc3)sc21 (centres undefined) | 
400 nM | 1580 nM | Cn1cc(C(=O)NCc2ccc(Cl)cc2)c(=O)c2cc(CN(CCO)CC(O)c3ccccc3)sc21 (centres undefined) | 
> 5000 nM | 8900 nM | Cn1cc(C(=O)NCc2ccc(Cl)cc2)c(=O)c2cc(CN(CC(O)c3ccccc3)C3CC3)sc21 (centres undefined) | 
400 nM | 250 nM | CN(Cc1cc2c(=O)c(C(=O)NCc3ccc(Cl)cc3)cn(C)c2s1)CC(O)c1ccoc1 (centres undefined) | 
150 nM | 12 nM | CN(Cc1cc2c(=O)c(C(=O)NCc3ccc(Cl)cc3)cn(C)c2s1)CC(O)c1cc2ccccc2o1 (centres undefined) | 
1500 nM | 3530 nM | CC(O)CN(C)Cc1cc2c(=O)c(C(=O)NCc3ccc(Cl)cc3)cn(C)c2s1 (centres undefined) | 
57 nM | 100 nM | CN(Cc1cc2c(=O)c(C(=O)NCc3ccc(Cl)cc3)cn(C)c2s1)CC(O)c1ccc(O)cc1 (centres undefined) | 

Reference: ChEMBL document CHEMBL1139940, “2-Aryl-2-hydroxyethylamine substituted 4-oxo-4,7-dihydrothieno[2,3-b]pyridines as broad-spectrum inhibitors of human herpesvirus polymerases” (Bioorg Med Chem Lett, 2007)
